Compounds with a hit are over-represented: about 3.5% of the library has one in this group of screens.
RGS4 pot – potentiators or activators of RGS4. B-score at 10 µM. AID 463111. 310,000 compounds, 0.92% hits. HEK293 M3R/inducible RGS4, carbachol calcium flux Fluo4; stronger effect = lower value;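 active means B-score of the integrated calcium signal more than 4 SD below the library mean, with starting fluorescence not abnormally high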;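 further: negative B-score means reduced calcium response which marks RGS4 activation or potentiation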
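Assay system: HEK293 FlpIn-TREx cells, stable M3R, doxycycline-inducible RGS4 / Probe or stimulus: carbachol, ECmax concentration / Times: overnight RGS4 induction, 30 min dye load 37 °C, 20 min compound RT / Signal: kinetic calcium fluorescence imaging with Fluo4-AM dye, 2 µM / Measure: Agonist-evoked peak-minus-minimum fluorescence over baseline, integrated ratio, B score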
MrgX1 antag – human MrgX1 receptor antagonism, primary screen; 310,000 compounds, 1.3% hits; B-score at 10 µM; Q96LB2; MRGX1-HEK293 calcium flux, Fluo-4, BAM8-22 antagonism; stronger effect = lower value;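 active means calcium-response B-score plate-corrected more than 3 library SD below zero, starting fluorescence within 5 deviations, no agonist response on first addition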;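 further: peak minus trough fluorescence over baseline after final BAM8-22 challenge near maximal dose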
Target sequence (Q96LB2 whole entry, looked up): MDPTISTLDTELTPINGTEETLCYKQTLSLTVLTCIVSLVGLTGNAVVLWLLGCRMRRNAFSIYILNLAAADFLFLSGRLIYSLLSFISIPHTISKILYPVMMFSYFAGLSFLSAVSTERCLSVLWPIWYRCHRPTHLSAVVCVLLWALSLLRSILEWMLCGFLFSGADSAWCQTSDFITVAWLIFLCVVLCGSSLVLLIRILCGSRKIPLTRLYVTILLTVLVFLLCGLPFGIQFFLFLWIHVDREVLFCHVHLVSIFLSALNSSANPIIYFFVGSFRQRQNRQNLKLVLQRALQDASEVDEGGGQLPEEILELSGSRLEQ
MrgX1 allo act – human MrgX1 positive allosteric modulation, primary screen; Q96LB2; MrgX1-HEK293, Fluo-4 calcium flux, FDSS; stronger effect = higher value; B-score at 10 µM; 310,000 compounds, 0.63% hits; AID 588675;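 active means plate-corrected calcium response at least 3 library SD above typical, normal starting fluorescence, not activating the receptor alone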;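 further: compound read alongside a low EC10 to EC30 dose of BAM8-22 agonist; peak minus trough fluorescence over baseline measured at the second addition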
MrgX1 agonist – agonists of human MrgX1 receptor. MrgX1-HEK293 cells, Fluo-4 calcium fluorescence, agonist mode; stronger effect = higher value. 310,000 compounds, 0.44% hits. Q96LB2. B-score at 10 µM. AID 588627;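 active means calcium response B-score plate-corrected fluorescence ratio at least 3 library SD, with starting fluorescence B-score inside 5 SD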
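Assay system: stable human MrgX1 HEK293 cell line. Quantity: 15,000 cells per well. Schedule: cells plated overnight, dye loaded 0.5 h 37 °C, 0.5 h room temperature. Detection: Fluo-4 NW calcium-flux fluorescence, kinetic read. Read-out basis: peak-minus-minimum fluorescence over baseline, converted to B scores. Control set: positive and negative control wells on each plate.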
RGS4 inh – human RGS4 inhibition | B-score at 10 µM | P49798 | HEK293 M3R/RGS4 inducible, Fluo-4 calcium flux; stronger effect = higher value; triggered by carbachol at its EC20 | AID 463165 | 310,000 compounds, 0.45% hits;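 active means B-score, a plate-corrected calcium signal, over three deviations above library mean, with baseline fluorescence within five deviations of library mean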;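 further: RGS4 expression induced by doxycycline in cells with stable M3 receptor; B-score is computed from the integrated fluorescence ratio over baseline after carbachol; higher B-score means a larger calcium signal and so more RGS4 inhibition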
Target sequence (P49798 whole entry, looked up): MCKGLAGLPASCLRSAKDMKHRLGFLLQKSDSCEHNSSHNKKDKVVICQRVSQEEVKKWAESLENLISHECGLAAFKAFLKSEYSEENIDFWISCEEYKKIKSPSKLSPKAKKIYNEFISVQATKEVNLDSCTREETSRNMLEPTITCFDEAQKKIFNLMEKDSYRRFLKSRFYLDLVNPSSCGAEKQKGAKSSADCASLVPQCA
RGS4 act valid – confirmation of RGS4 activators; inhibition, % at 10 µM; 1,100 compounds, 89% hits; shares compounds with RGS4 pot; HEK293 M3R/RGS4 inducible, carbachol calcium flux Fluo4;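 active means inhibition above 3 SD of the buffer control wells, cut at about 41% in these data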;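 further: signal is the integrated peak-minus-minimum Fluo4 fluorescence over baseline ratio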
M3R Ca counter – counter-screen for RGS4 activators: effect in non-induced cells; shares compounds with RGS4 pot; HEK293 M3R non-induced RGS4, Fluo4 calcium flux; after carbachol challenge at its EC90; inhibition, % at 10 µM; 1,100 compounds, 82% hits;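 active means inhibition exceeding 3 SD of buffer-only control wells, cut at about 26% in these data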;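 further: percent drop in integrated peak-minus-baseline over baseline Fluo4 ratio after carbachol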
Numbers without * were called inactive; i = inactive; . = not tested or not shown.

SMILES | RGS4 pot | MrgX1 antag | MrgX1 allo act | MrgX1 agonist | RGS4 inh | RGS4 act valid | M3R Ca counter
CCCCn1c(N)c(N(CC(C)C)C(=O)c2oc3ccc(Br)cc3c2C)c(=O)[nH]c1=O | i | i | i | i | i | . | .
COC(C(=O)Nc1ccnn1C1CCN(Cc2ccc(C)s2)CC1)c1ccccc1 (stereo not drawn) | i | i | i | i | i | . | .
Cc1ccc(-c2nnc(N3CCN(c4ccccn4)CC3)c3ccccc23)cc1 | -7.7* | i | i | i | i | 94* | 91*
S=c1[nH]nc(-c2ccccc2Cl)n1/N=C/C=C/c1ccco1 | -8.2* | i | i | i | i | 94* | 89*
Cc1ccccc1Sc1c(C#N)c(-c2ccccc2)nn1C | -8.3* | i | i | i | i | 88* | 58*
CC(=O)Nc1ccc(NC(=O)Cn2cnc(S(=O)(=O)N3CCOCC3)c2)cc1 | i | i | i | i | i | . | .
O=C(Nc1nc2ccc(S(=O)(=O)N3CCCC3)cc2s1)c1ccco1 | -7.6* | i | i | i | i | 0 | 0
O=C(Nc1ccc(Cl)cc1)N(C1=NCCC1)c1ccc(OC(F)F)cc1 | -10* | i | i | i | i | 92* | 92*
Cc1nnc(SCC(=O)Nc2nccs2)n1N | i | i | i | i | i | . | .
COc1ccc(NC(=O)C2CC(=O)N(c3ccccc3Cl)C2)c(OC)c1 (stereo not drawn) | i | i | i | i | i | . | .
O=C(CNCCC1=CCCCC1)Nc1ccc(N2CCCCCC2)cc1 | -10* | i | i | i | i | 94* | 92*
CCCN(C(=O)c1ccccc1Cc1ccccc1)C1CCS(=O)(=O)C1 (stereo not drawn) | i | i | i | i | i | . | .
COc1ccc(NC(=O)N2CCCC(C(=O)NCCc3ccccc3)C2)cc1 (stereo not drawn) | i | i | i | i | i | . | .
Cn1c(-c2ccc3c(c2)OCO3)cnc1NCc1cccc(Cl)c1 | -8.9* | i | i | i | i | 86* | 44*
CN(CC(=O)NC1CCN(Cc2ccccc2)CC1)S(=O)(=O)c1ccc2c(c1)c(=O)n(C)c(=O)n2C | -9.4* | i | i | i | i | 76* | 47*
CC(=O)c1ccc(OC(=O)c2ccc(-n3nc(C)cc3C)cc2)cc1 | i | i | i | i | i | . | .
CCCc1cc(CNC(=O)C2CCC(=O)N(Cc3ccccc3OC)C2)on1 (stereo not drawn) | i | i | i | i | i | . | .
COc1cccc(N2CCN(C(=O)c3cc4c(=O)n(Cc5ccccc5)ccc4nc3C)CC2)c1 | i | i | i | i | i | . | .
Cc1c(C(=O)O)sc2nc3n(c(=O)c12)CCCCC3 | i | i | i | i | i | . | .
CC(NC(=O)[C@H](C)NC(=O)[C@@H]1CSC2c3ccccc3C(=O)N21)c1ccccc1 (stereo partly drawn) | i | i | i | i | i | . | .
COc1ccc(N(CC(=O)NCCSc2ccc(C)cc2)S(=O)(=O)c2ccccc2)c(OC)c1 | -12* | i | i | i | i | 73* | 0
CCOc1ccc(N2C(=O)CN(O)C=C3N=c4ccccc4=C32)cc1 | i | i | i | i | i | . | .
O=C(Nc1ccc2c(c1)OCCO2)c1cccnc1 | -8.1* | i | i | i | i | 0 | 0
CCN1CCN(c2ccc(NC(=O)c3ccc4c(c3)[nH]c(=O)n4Cc3ccc(OC)cc3)cc2)CC1 | i | i | i | i | i | . | .
CCOC(=O)Cn1c(COc2ccccc2OC)[n+](C)c2ccccc21 | i | i | i | i | i | . | .
SMILES | RGS4 pot | MrgX1 antag | MrgX1 allo act | MrgX1 agonist | RGS4 inh | RGS4 act valid | M3R Ca counter
CC(=O)c1cccc(CN2CCCC(C(=O)c3ccc4c(c3)OCO4)C2)c1 (stereo not drawn) | -8.3* | i | i | i | i | 74* | 26*
CC(C)Nc1nc(NC(C)C)nc(N(C#N)CCOc2ccc(Cl)cc2Cl)n1 | -7.8* | i | i | i | i | 63* | 84*
COc1cccc(C(=O)COc2ccc(NC(=O)c3ccccc3)cc2)c1 | i | . | . | . | i | . | .
Cc1ccc(S(=O)(=O)n2c(CN3CCCC(C)C3)nc3ccccc32)cc1 (stereo not drawn) | -10* | i | i | i | i | 60* | 84*
CCOC(=O)c1ccc(N2C(=O)c3n[nH]c(C)c3C2c2ccco2)cc1 (stereo not drawn) | i | i | i | i | i | . | .
CC(=O)Nc1cccc(NC(=O)c2cc(-c3cccnc3)nc3ccc(Cl)cc23)c1 | -8.6* | i | i | i | i | 46* | 0
CCOC(=O)C1CCCN(C(=O)c2cc3c(C)nc4ccccc4c3o2)C1 (stereo not drawn) | -9.2* | i | i | i | i | 82* | 61*
COc1cc(C(=O)NCCOc2ccccc2)c(Br)c(OC)c1OC | i | i | i | i | i | . | .
CCN(CC)Cc1nc2c(c(=O)[nH]1)C1(CCCCC1)Cc1ccccc1-2 | i | i | i | i | i | . | .
COc1cc(/C=N/c2oc(-c3ccccc3)cc2C#N)ccc1O | -7.8* | i | i | i | i | 0 | 0
CCOC1=C/C(=C/c2c(N)n3nc(-c4ccccc4)sc3nc2=O)C=CC1=O | -12* | . | . | . | i | 65* | 33*
CC(C)=CCc1c2c(c3occ(-c4ccc(O)cc4)c(=O)c3c1O)C=CC(C)(C)O2 | i | i | i | i | i | . | .
COc1ccc(CN(C)C(=O)c2cc(-c3ccc(OC)c(OC)c3)nc3ccccc23)c(OC)c1 | -9* | i | i | i | i | 69* | 84*
Cc1c(C(=O)N/N=C/c2cccs2)nnn1-c1nonc1N | i | i | i | i | i | . | .
CCOC(=O)c1c(NC(C)=O)sc2c(OCC(O)CNC(C)(C)C)c(Br)ccc12 (stereo not drawn) | -10* | i | i | i | i | 94* | 94*
Cn1c(SCC(=O)NNC(=O)Nc2ccc(Cl)cc2)nnc1-c1ccccc1 | i | i | i | i | i | . | .
COc1ccc(-c2csc3ncnc(N4CCN(c5ccccc5O)CC4)c23)cc1 | -9.3* | i | i | i | i | 0 | 0
CN1CCN(C(=O)c2ccc(COc3ccc(C(C)(C)C)cc3)o2)CC1 | -7.7* | i | i | i | i | 90* | 41*
Cc1nc2ccc(NC(=O)c3cccc(S(=O)(=O)N(C)c4ccccc4)c3)cc2s1 | -8.9* | i | i | i | i | 88* | 69*
